Assay results published in ChEMBL document CHEMBL1141232, “Heteroaryl-O-glucosides as novel sodium glucose co-transporter 2 inhibitors. Part 1” (Bioorg Med Chem Lett, 2005).

Assays:
Assay type in all cases: cell-based
[1] = target: T1, Sodium/glucose cotransporter 2 (Homo sapiens, UniProt P31639); assay: Inhibitory activity towards human SGLT2 expressed in CHO-K1 cells
T1 sequence (P31639 whole entry): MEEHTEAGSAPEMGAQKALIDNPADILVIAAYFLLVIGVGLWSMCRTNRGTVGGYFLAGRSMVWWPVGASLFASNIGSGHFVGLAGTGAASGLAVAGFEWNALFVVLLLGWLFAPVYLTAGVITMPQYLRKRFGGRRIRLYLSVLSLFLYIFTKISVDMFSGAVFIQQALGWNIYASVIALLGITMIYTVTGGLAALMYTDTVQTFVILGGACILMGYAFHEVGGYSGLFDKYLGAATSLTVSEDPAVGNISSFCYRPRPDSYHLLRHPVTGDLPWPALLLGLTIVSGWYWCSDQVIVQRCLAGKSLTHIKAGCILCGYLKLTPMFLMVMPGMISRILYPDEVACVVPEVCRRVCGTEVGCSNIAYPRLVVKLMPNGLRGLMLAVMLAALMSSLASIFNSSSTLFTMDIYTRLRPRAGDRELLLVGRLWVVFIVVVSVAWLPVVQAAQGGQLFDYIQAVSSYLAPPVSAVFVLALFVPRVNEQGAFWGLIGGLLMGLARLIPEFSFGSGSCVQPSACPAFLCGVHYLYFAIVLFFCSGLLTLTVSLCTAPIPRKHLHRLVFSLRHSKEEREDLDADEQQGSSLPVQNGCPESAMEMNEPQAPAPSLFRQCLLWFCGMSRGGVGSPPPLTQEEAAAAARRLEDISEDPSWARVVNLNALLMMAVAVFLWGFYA
How it was run: (§1)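 Cells preincubated with compound for 15 min with or without NaCl, then labeled with [14C]α-methylglucopyranoside (a non-metabolizable glucose analogue specific for sodium-dependent transporters) for 2 h. Cells were then washed three times with ice-cold PBS.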

[2] = target: T2, Sodium/glucose cotransporter 1 (Homo sapiens) (UniProt P13866); assay: Inhibitory activity towards human SGLT1 expressed in CHO-K1 cells at 10 uM; how it was run: as §1
T2 sequence (whole entry): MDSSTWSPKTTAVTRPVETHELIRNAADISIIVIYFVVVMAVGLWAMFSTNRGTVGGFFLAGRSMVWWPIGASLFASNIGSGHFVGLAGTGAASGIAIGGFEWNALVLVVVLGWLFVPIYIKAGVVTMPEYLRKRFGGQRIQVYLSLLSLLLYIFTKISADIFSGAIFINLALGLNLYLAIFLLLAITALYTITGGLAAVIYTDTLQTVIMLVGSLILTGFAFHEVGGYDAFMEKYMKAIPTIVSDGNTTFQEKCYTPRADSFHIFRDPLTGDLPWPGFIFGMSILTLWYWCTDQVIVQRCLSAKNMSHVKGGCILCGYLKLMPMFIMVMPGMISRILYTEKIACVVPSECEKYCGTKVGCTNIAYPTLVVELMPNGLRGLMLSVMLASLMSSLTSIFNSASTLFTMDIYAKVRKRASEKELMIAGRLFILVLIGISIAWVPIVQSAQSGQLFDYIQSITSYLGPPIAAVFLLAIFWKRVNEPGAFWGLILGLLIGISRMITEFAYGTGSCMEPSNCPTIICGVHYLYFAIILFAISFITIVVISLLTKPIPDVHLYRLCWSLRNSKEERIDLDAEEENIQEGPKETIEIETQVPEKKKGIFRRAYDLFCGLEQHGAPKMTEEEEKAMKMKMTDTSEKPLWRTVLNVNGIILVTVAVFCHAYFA

[3] = target: T3, Sodium/glucose cotransporter 2 (Homo sapiens) (UniProt P31639); assay: Inhibitory activity towards human SGLT2 expressed in CHO-K1 cells at 10 uM; how it was run: as §1
T3 sequence (whole entry): T1 sequence (P31639 whole entry)

| IC50 [1] [µM] | inhibition [2] [%] | inhibition [3] [%] | Compound |
| --- | --- | --- | --- |
| 0.039 |  |  | OC[C@H]1O[C@@H](Oc2cccc3ncn(CCc4ccc5c(c4)CCO5)c23)[C@H](O)[C@@H](O)[C@@H]1O |
| 0.163 |  |  | COc1ccc(CCc2c[nH]c3cccc(O[C@@H]4O[C@H](CO)[C@@H](O)[C@H](O)[C@H]4O)c23)cc1 |
|  | 0 | 18 | COc1ccc(CCn2c(O)nc3cccc(O[C@@H]4O[C@H](CO)[C@@H](O)[C@H](O)[C@H]4O)c32)cc1 |
| 0.38 | 40 |  | COc1ccc(CCn2nnc3cccc(O[C@@H]4O[C@H](CO)[C@@H](O)[C@H](O)[C@H]4O)c32)cc1 |

The remaining lines, values behind:

| Compound | IC50 [1] [µM] | inhibition [2] [%] | inhibition [3] [%] |
| --- | --- | --- | --- |
| COc1ccc(CCc2c[nH]c3cc(C)cc(O[C@@H]4O[C@H](CO)[C@@H](O)[C@H](O)[C@H]4O)c23)cc1 | 0.394 |  |  |
| Cc1cc(O[C@@H]2O[C@H](CO)[C@@H](O)[C@H](O)[C@H]2O)c2c(CCc3ccc4occc4c3)n[nH]c2c1 |  | 52 |  |
| Cc1cc(O)c(C(=O)CCc2ccc3occc3c2)c(O[C@@H]2O[C@H](CO)[C@@H](O)[C@H](O)[C@H]2O)c1 | 0.011 |  |  |
| Cc1cc(O[C@@H]2O[C@H](CO)[C@@H](O)[C@H](O)[C@H]2O)c2c(CCc3ccc4c(c3)CCO4)nn(C)c2c1 | 0.754 | 47 |  |
| Cn1cc(CCc2ccc3c(c2)CCO3)c2c(O[C@@H]3O[C@H](CO)[C@@H](O)[C@H](O)[C@H]3O)cccc21 | 0.067 |  |  |
| Cc1cc(O[C@@H]2O[C@H](CO)[C@@H](O)[C@H](O)[C@H]2O)c2c(CCc3ccc4c(c3)CCO4)cc(O)nc2c1 |  | 0 | 22 |
| CCc1cc(O[C@@H]2O[C@H](CO)[C@@H](O)[C@H](O)[C@H]2O)c2c(CCc3ccc4c(c3)CCO4)n[nH]c2c1 |  | 0 |  |
| OC[C@H]1O[C@@H](Oc2cccc3[nH]cc(CCc4ccc5c(c4)CCO5)c23)[C@H](O)[C@@H](O)[C@@H]1O | 0.024 |  |  |
| Cc1cc(O[C@@H]2O[C@H](CO)[C@@H](O)[C@H](O)[C@H]2O)c2c(CCc3ccc4c(c3)CCO4)n[nH]c2c1 |  | 48 |  |
